According to PMC3467149 (ACS medicinal chemistry letters, 2012):
Read-outs that look alike come from different tables or passages of the source.

Key:
[1] = test system: LRRK2 Ser910/Ser935 phosphorylation; details: intraperitoneal doses of up to 100 mg/Kg; cited from earlier work
[2] = biological target: T1, GST-LRRKT[A2016T] (1,326–2,527) (Homo sapiens, UniProt Q5S007, A2016T); assay: Biochemical inhibition of GST-LRRK2[A2016T]; details: 20 µM Nictide, 100 µM ATP
T1 sequence (Q5S007 1326-2527 A2016T): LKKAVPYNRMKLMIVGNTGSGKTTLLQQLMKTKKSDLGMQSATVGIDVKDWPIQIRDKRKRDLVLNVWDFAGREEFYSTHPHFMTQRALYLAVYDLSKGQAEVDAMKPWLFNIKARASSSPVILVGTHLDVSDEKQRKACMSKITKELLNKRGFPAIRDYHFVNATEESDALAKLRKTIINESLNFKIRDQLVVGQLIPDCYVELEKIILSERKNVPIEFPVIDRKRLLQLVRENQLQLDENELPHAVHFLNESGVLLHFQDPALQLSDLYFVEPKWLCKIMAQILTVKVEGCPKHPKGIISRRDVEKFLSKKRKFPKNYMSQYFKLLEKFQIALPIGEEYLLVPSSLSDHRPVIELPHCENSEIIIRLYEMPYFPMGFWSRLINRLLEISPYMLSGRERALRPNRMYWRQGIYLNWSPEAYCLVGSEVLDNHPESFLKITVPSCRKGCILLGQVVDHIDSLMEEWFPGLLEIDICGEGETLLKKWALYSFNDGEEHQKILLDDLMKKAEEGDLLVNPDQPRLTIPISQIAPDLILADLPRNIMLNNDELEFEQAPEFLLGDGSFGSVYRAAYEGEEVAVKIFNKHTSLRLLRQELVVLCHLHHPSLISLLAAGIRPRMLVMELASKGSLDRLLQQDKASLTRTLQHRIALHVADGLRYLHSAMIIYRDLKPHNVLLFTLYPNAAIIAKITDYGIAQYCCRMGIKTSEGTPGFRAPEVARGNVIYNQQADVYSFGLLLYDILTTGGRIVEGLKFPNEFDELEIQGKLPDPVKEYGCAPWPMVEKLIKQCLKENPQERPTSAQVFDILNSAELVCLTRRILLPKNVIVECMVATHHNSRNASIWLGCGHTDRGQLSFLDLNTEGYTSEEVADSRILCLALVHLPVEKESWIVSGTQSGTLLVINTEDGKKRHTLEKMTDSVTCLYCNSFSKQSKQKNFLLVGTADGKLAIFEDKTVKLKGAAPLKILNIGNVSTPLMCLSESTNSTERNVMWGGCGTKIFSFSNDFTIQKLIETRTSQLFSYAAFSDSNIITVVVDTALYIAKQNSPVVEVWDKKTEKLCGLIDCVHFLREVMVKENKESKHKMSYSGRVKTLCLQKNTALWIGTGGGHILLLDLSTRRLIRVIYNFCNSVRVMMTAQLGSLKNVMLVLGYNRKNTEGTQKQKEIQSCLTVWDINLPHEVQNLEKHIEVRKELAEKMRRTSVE

[3] = test system: GFP-LRRK2[A2016T] in HEK293 cells; assay: Ser910/Ser935 phosphorylation in HEK293 cells, GFP-LRRK2[A2016T]; assay type: cell-based; details: 90 min
How it was run: (§1)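 HEK293 cells stably expressing the GFP-tagged LRRK2 mutant were treated with DMSO or increasing concentrations of test compound for 90 min. A reference LRRK2 inhibitor at 1 μM served as control. Cell lysates were immunoblotted for LRRK2 phospho-Ser910, phospho-Ser935 and total LRRK2.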

[4] = test system: GFP-LRRK2[G2019S+A2016T] in HEK293 cells; assay: Ser910/Ser935 phosphorylation in HEK293 cells, GFP-LRRK2[G2019S+A2016T]; assay type: cell-based; details: 90 min
How it was run: as §1

[5] = test system: LRRK2 Ser910/Ser935 phosphorylation; assay type: in vivo, mouse
How it was run: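 Mice received the test compound intraperitoneally at 100, 50, 30 or 10 mg/kg. Brain, spleen and kidney were collected, and endogenous LRRK2 was resolved by SDS-PAGE. Blots were probed with phospho-specific antibodies to Ser910 and Ser935 and for total LRRK2, with quantitative analysis of the blots.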

[6] = biological target: LRRK2 (Mus musculus, UniProt Q5S006); assay: KiNativ chemical proteomics of tissues from treated animals, LRRK2; assay type: in vivo; details: for LRRK2 target engagement (KiNativ): spleen
[7] = test system: JNK1/2/3; assay: KiNativ chemical proteomics of tissues from treated animals, JNK1/2/3; assay type: in vivo, mouse
[8] = biological target: T2, TBK1 (Mus musculus, UniProt Q9WUN2); assay: KiNativ chemical proteomics of tissues from treated animals, TBK1; assay type: in vivo; details: read-out: TBK1 inhibition (KiNativ)
T2 sequence (Q9WUN2 1-729): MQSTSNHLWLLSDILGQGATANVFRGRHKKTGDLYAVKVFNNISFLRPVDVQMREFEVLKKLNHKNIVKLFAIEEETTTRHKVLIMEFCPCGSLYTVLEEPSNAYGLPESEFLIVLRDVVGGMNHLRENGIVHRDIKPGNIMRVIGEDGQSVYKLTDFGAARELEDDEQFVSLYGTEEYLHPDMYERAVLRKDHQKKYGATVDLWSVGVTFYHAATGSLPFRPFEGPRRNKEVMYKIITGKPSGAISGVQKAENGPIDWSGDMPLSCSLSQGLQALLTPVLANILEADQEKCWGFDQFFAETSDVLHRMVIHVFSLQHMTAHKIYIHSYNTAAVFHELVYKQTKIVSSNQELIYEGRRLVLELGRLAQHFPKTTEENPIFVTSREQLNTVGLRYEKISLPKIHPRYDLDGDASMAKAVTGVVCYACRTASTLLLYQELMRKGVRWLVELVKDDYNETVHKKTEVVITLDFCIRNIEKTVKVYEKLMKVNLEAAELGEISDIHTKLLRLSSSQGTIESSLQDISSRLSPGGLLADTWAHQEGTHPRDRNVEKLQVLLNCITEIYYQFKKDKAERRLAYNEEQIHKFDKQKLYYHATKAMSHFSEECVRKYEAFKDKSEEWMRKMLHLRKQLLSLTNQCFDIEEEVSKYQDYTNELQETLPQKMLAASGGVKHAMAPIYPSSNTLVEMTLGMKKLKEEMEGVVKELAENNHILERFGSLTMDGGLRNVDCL

[9] = test system: >150 protein and lipid kinases; assay: KiNativ chemical proteomics, other kinases of the panel; assay type: in vivo, mouse; details: any dose (3–100 mg/kg)
[10] = test system: panel of 451 kinases; assay: KinomeScan analysis; assay type: binding; details: 1 µM

Chain of LRRK2 (Q5S006 whole entry): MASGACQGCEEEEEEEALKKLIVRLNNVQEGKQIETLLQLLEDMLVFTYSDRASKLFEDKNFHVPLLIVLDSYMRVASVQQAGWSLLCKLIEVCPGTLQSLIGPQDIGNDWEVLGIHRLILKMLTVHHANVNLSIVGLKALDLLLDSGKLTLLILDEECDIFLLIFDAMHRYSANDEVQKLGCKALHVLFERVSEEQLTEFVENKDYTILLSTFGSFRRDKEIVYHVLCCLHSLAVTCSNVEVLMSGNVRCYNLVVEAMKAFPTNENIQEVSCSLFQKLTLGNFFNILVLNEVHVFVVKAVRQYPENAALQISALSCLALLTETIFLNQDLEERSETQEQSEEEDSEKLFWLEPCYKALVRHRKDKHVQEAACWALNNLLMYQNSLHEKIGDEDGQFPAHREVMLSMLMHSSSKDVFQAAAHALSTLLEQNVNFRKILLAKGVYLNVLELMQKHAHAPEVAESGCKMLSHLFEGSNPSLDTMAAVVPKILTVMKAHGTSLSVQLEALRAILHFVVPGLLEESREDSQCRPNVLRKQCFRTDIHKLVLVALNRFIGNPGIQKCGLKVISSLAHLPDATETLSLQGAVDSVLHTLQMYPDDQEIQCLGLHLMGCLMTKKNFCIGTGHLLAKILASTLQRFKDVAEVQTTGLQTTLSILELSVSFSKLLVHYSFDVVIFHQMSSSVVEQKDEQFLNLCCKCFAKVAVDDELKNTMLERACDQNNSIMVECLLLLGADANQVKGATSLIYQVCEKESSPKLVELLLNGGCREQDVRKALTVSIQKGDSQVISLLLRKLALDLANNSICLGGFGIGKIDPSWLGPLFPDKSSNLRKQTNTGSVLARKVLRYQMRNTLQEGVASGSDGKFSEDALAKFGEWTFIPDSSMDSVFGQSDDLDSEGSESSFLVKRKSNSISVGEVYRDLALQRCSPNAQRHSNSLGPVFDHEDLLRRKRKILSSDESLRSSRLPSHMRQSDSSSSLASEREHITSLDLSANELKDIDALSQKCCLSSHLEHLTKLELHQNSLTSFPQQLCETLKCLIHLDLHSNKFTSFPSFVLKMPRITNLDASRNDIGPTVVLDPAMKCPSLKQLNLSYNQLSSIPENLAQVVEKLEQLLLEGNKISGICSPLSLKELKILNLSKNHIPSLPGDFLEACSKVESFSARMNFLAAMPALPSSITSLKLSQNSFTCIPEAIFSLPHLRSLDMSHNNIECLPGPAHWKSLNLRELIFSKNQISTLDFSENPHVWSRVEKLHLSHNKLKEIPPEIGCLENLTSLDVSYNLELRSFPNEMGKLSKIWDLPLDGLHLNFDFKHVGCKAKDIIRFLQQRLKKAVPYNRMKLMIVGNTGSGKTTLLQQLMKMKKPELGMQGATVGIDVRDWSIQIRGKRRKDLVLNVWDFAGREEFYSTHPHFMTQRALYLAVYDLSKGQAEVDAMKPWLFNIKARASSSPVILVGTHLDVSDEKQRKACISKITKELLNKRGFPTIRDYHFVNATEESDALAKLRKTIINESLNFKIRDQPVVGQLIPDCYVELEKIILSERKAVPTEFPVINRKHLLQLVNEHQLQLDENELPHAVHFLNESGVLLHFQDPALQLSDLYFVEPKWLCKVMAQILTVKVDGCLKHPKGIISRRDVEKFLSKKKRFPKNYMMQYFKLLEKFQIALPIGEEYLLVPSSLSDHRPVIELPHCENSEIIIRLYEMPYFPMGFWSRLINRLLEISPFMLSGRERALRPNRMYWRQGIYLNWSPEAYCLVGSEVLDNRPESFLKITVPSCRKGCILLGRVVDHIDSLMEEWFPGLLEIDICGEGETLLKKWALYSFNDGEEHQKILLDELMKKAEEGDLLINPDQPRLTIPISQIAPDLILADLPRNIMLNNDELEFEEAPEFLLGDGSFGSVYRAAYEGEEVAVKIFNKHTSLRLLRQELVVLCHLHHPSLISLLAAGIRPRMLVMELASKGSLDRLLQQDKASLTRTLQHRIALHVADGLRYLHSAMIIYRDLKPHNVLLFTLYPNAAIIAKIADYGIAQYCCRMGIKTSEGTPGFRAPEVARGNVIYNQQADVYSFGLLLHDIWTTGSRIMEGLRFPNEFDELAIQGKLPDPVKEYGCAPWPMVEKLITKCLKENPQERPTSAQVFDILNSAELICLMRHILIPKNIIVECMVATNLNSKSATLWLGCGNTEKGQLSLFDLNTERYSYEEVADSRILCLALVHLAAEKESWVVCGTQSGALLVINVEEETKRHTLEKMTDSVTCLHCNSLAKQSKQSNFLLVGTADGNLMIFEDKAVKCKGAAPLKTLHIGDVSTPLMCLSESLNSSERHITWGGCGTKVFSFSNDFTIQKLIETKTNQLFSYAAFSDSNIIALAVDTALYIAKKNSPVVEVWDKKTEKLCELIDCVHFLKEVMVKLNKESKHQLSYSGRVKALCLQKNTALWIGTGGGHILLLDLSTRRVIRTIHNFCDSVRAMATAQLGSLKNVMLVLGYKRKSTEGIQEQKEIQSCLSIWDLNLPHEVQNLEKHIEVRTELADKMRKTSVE

COc1cc(N2CCOCC2)ccc1Nc1ncc(F)c(Nc2ccccc2NS(C)(=O)=O)n1 [CZC-25146]
inhibition of phosphorylation of Ser910 and Ser935 of LRRK2 in mouse brain [1]: none of these compounds are capable of effectively inhibiting

CNc1nc(Nc2ccc(C(=O)N3CCOCC3)cc2OC)ncc1Cl [Compound 4]
effect of the A2016T mutation on inhibition [2]: maintains inhibition of the A2016T mutation | concentration inducing dephosphorylation of Ser910 and Ser935 [3]: 1 to 3 µM | concentration inducing dephosphorylation of Ser910 and Ser935 [4]: 1 to 3 µM | lowest dose inhibiting Ser910 and Ser935 phosphorylation in mouse brain ([5]; mouse brain, intraperitoneal delivery): 50 mg/kg | inhibition of LRRK2 Ser910/Ser935 phosphorylation in brain ([5]; mouse, intraperitoneal 10 mg/kg): partial inhibition | inhibition of LRRK2 Ser910/Ser935 phosphorylation in brain ([5]; mouse, intraperitoneal 30 mg/kg): partial inhibition | inhibition of LRRK2 Ser910/Ser935 phosphorylation in tissues ([5]; mouse, intraperitoneal 50 mg/kg, all tissues): near complete inhibition | dephosphorylation of Ser910 and Ser935 of LRRK2 in tissues ([5]; mouse, intraperitoneal 100 mg/kg, kidney, spleen and brain): near complete dephosphorylation | LRRK2 target engagement (KiNativ) ([6]; 10 mg/kg): 80–90% | LRRK2 target engagement (KiNativ) ([6]; 30–100 mg/kg): greater than 90% | JNK1/2/3 inhibition (KiNativ) ([7]; 50 mg/kg): 35–40% | JNK1/2/3 inhibition (KiNativ) ([7]; 100 mg/kg): 35–40% | inhibition at 50 mg/kg [8]: 35 to 40% | inhibition at 100 mg/kg [8]: 35 to 40% | inhibition of kinases other than LRRK2 (KiNativ) [9]: ≤ 50% | interactions detected in KinomeScan [10]: no interactions detected with kinases other than G2019S LRRK2 with the exception of one mutant form of c-Kit (L576P)

COc1cc(C(=O)N2CCC(N3CCN(C)CC3)CC2)ccc1Nc1ncc2c(n1)N(C)c1ccccc1C(=O)N2C [LRRK2-IN-1, reference compound]
effect of the A2016T mutation on inhibition [2]: dramatic resistance | LRRK2 inhibition (KiNativ) ([6]; brain, 100 mg/kg): no LRRK2 inhibition | inhibition of phosphorylation of Ser910 and Ser935 of LRRK2 in mouse brain [1]: none of these compounds are capable of effectively inhibiting

COc1cc(N2CCC(N3CCN(C)CC3)CC2)ccc1Nc1ncc(Cl)c(Nc2ccccc2S(=O)(=O)C(C)C)n1 [TAE684]
inhibition of phosphorylation of Ser910 and Ser935 of LRRK2 in mouse brain [1]: none of these compounds are capable of effectively inhibiting
